Experimental data reported in ChEMBL document CHEMBL1150282, “Synthesis and biological evaluation of pyridazinone analogues as potential cardiac positron emission tomography tracers” (J Med Chem, 2008).

Test system: Blood
Test: Biodistribution in Sprague-Dawley rat blood at 15 uCi, iv after 30 mins
Type: ADME, organism-based
Conditions: in vivo, 0.5 h
Procedure, shortened: (§1)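 Male Sprague–Dawley rats (300–400 g) anesthetized with sodium pentobarbital 50 mg/kg ip; left femoral vein cannulated; about 15 µCi radiotracer in 0.3 mL 10% ethanol saline given iv. Killed in CO₂ at 30 or 120 min (n = 3 per time point); tissues weighed and gamma-counted. Counts decay-corrected, net dose from syringe and catheter residues subtracted; expressed as %ID/g ± SD.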

| Drug uptake | Compound |
| --- | --- |
| 0.08 % ID/g | [2H]C([2H])(Oc1cnn(C(C)(C)C)c(=O)c1Cl)c1ccc(COC([2H])([2H])C([2H])([2H])F)cc1 |
| 0.15 % ID/g | CC(C)(C)n1ncc(OCc2ccc(OCCCF)cc2)c(Cl)c1=O |
| 0.18 % ID/g | CCC(CF)Oc1ccc(COc2cnn(C(C)(C)C)c(=O)c2Cl)cc1 (stereo not given) |

Test system: Heart
Test: Biodistribution in Sprague-Dawley rat heart at 15 uCi, iv after 30 mins
Type: ADME, organism-based
Conditions: in vivo, 0.5 h
Procedure, shortened: as §1

| Drug uptake | Compound |
| --- | --- |
| 1.09 % ID/g | [2H]C([2H])(Oc1cnn(C(C)(C)C)c(=O)c1Cl)c1ccc(COC([2H])([2H])C([2H])([2H])F)cc1 |
| 1.31 % ID/g | CC(C)(C)n1ncc(OCc2ccc(OCCCF)cc2)c(Cl)c1=O |
| 1.05 % ID/g | CCC(CF)Oc1ccc(COc2cnn(C(C)(C)C)c(=O)c2Cl)cc1 (stereo not given) |

Test system: Blood
Test: Biodistribution in Sprague-Dawley rat blood at 15 uCi, iv after 120 mins
Type: ADME, organism-based
Conditions: in vivo, 2 h
Procedure, shortened: as §1

| Drug uptake | Compound |
| --- | --- |
| 0.1 % ID/g | [2H]C([2H])(Oc1cnn(C(C)(C)C)c(=O)c1Cl)c1ccc(COC([2H])([2H])C([2H])([2H])F)cc1 |
| 0.07 % ID/g | CC(C)(C)n1ncc(OCc2ccc(OCCCF)cc2)c(Cl)c1=O |
| 0.06 % ID/g | CCC(CF)Oc1ccc(COc2cnn(C(C)(C)C)c(=O)c2Cl)cc1 (stereo not given) |

Test system: Femur
Test: Biodistribution in Sprague-Dawley rat femur at 15 uCi, iv after 120 mins
Type: ADME, organism-based
Conditions: in vivo, 2 h
Procedure, shortened: as §1

| Drug uptake | Compound |
| --- | --- |
| 0.78 % ID/g | [2H]C([2H])(Oc1cnn(C(C)(C)C)c(=O)c1Cl)c1ccc(COC([2H])([2H])C([2H])([2H])F)cc1 |
| 0.76 % ID/g | CC(C)(C)n1ncc(OCc2ccc(OCCCF)cc2)c(Cl)c1=O |
| 3 % ID/g | CCC(CF)Oc1ccc(COc2cnn(C(C)(C)C)c(=O)c2Cl)cc1 (stereo not given) |

Test system: Liver
Test: Biodistribution in Sprague-Dawley rat liver at 15 uCi, iv after 120 mins
Type: ADME, organism-based
Conditions: in vivo, 2 h
Procedure, shortened: as §1

| Drug uptake | Compound |
| --- | --- |
| 0.44 % ID/g | [2H]C([2H])(Oc1cnn(C(C)(C)C)c(=O)c1Cl)c1ccc(COC([2H])([2H])C([2H])([2H])F)cc1 |
| 0.55 % ID/g | CC(C)(C)n1ncc(OCc2ccc(OCCCF)cc2)c(Cl)c1=O |
| 0.39 % ID/g | CCC(CF)Oc1ccc(COc2cnn(C(C)(C)C)c(=O)c2Cl)cc1 (stereo not given) |

Test system: not listed separately
Test: Ratio of drug uptake in heart to lung of Sprague-Dawley rat at 15 uCi, iv after30 mins
Type: ADME, organism-based
Conditions: in vivo, 0.5 h
Procedure, shortened: (§2)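 Same rat protocol: pentobarbital-anesthetized male SD rats (300–400 g), about 15 µCi iv in 10% ethanol saline via femoral vein, three animals per point, gamma counting of weighed tissues with decay correction. Ratios formed from heart %ID/g over blood, lung, liver or femur %ID/g at 30 min post injection.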

| Activity | Compound |
| --- | --- |
| 7.33 | [2H]C([2H])(Oc1cnn(C(C)(C)C)c(=O)c1Cl)c1ccc(COC([2H])([2H])C([2H])([2H])F)cc1 |
| 5.4 | CC(C)(C)n1ncc(OCc2ccc(OCCCF)cc2)c(Cl)c1=O |
| 1.37 | CCC(CF)Oc1ccc(COc2cnn(C(C)(C)C)c(=O)c2Cl)cc1 (stereo not given) |

Test system: not listed separately
Test: Ratio of drug uptake in heart to liver of Sprague-Dawley rat at 15 uCi, iv after30 mins
Type: ADME, organism-based
Conditions: in vivo, 0.5 h
Procedure, shortened: as §2

| Activity | Compound |
| --- | --- |
| 1.7 | [2H]C([2H])(Oc1cnn(C(C)(C)C)c(=O)c1Cl)c1ccc(COC([2H])([2H])C([2H])([2H])F)cc1 |
| 0.77 | CC(C)(C)n1ncc(OCc2ccc(OCCCF)cc2)c(Cl)c1=O |
| 1.11 | CCC(CF)Oc1ccc(COc2cnn(C(C)(C)C)c(=O)c2Cl)cc1 (stereo not given) |

Test system: Lung
Test: Biodistribution in Sprague-Dawley rat lung at 15 uCi, iv after 30 mins
Type: ADME, organism-based
Conditions: in vivo, 0.5 h
Procedure, shortened: as §1

| Drug uptake | Compound |
| --- | --- |
| 0.15 % ID/g | [2H]C([2H])(Oc1cnn(C(C)(C)C)c(=O)c1Cl)c1ccc(COC([2H])([2H])C([2H])([2H])F)cc1 |
| 0.24 % ID/g | CC(C)(C)n1ncc(OCc2ccc(OCCCF)cc2)c(Cl)c1=O |
| 0.79 % ID/g | CCC(CF)Oc1ccc(COc2cnn(C(C)(C)C)c(=O)c2Cl)cc1 (stereo not given) |

Test system: Lung
Test: Biodistribution in Sprague-Dawley rat lung at 15 uCi, iv after 120 mins
Type: ADME, organism-based
Conditions: in vivo, 2 h
Procedure, shortened: as §1

| Drug uptake | Compound |
| --- | --- |
| 0.13 % ID/g | [2H]C([2H])(Oc1cnn(C(C)(C)C)c(=O)c1Cl)c1ccc(COC([2H])([2H])C([2H])([2H])F)cc1 |
| 0.08 % ID/g | CC(C)(C)n1ncc(OCc2ccc(OCCCF)cc2)c(Cl)c1=O |
| 0.22 % ID/g | CCC(CF)Oc1ccc(COc2cnn(C(C)(C)C)c(=O)c2Cl)cc1 (stereo not given) |

Test system: not listed separately
Test: Ratio of drug uptake in heart to femur of Sprague-Dawley rat at 15 uCi, iv after30 mins
Type: ADME, organism-based
Conditions: in vivo, 0.5 h
Procedure, shortened: as §2

| Activity | Compound |
| --- | --- |
| 4.6 | [2H]C([2H])(Oc1cnn(C(C)(C)C)c(=O)c1Cl)c1ccc(COC([2H])([2H])C([2H])([2H])F)cc1 |
| 2 | CC(C)(C)n1ncc(OCc2ccc(OCCCF)cc2)c(Cl)c1=O |
| 0.89 | CCC(CF)Oc1ccc(COc2cnn(C(C)(C)C)c(=O)c2Cl)cc1 (stereo not given) |

Test system: not listed separately
Test: Ratio of drug uptake in heart to blood of Sprague-Dawley rat at 15 uCi, iv after 30 mins
Type: ADME, organism-based
Conditions: heart and blood (heart-to-blood ratio), read-out: Activity
Procedure, shortened: as §2

| Kp at 0.5 h | Compound |
| --- | --- |
| 12.7 | [2H]C([2H])(Oc1cnn(C(C)(C)C)c(=O)c1Cl)c1ccc(COC([2H])([2H])C([2H])([2H])F)cc1 |
| 9.27 | CC(C)(C)n1ncc(OCc2ccc(OCCCF)cc2)c(Cl)c1=O |
| 6.05 | CCC(CF)Oc1ccc(COc2cnn(C(C)(C)C)c(=O)c2Cl)cc1 (stereo not given) |

Test system: Femur
Test: Biodistribution in Sprague-Dawley rat femur at 15 uCi, iv after 30 mins
Type: ADME, organism-based
Conditions: in vivo, 0.5 h
Procedure, shortened: as §1

| Drug uptake | Compound |
| --- | --- |
| 0.23 % ID/g | [2H]C([2H])(Oc1cnn(C(C)(C)C)c(=O)c1Cl)c1ccc(COC([2H])([2H])C([2H])([2H])F)cc1 |
| 0.65 % ID/g | CC(C)(C)n1ncc(OCc2ccc(OCCCF)cc2)c(Cl)c1=O |
| 1.23 % ID/g | CCC(CF)Oc1ccc(COc2cnn(C(C)(C)C)c(=O)c2Cl)cc1 (stereo not given) |

Test system: not listed separately
Test: Inhibition of mitochondrial complex 1 in bovine heart mitochondria assessed as effect on rate of NADH oxidation
Parameters: species or system Bos taurus
Conditions: not given
Procedure, shortened: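 Bovine heart submitochondrial particles (45 µg/mL final) in 50 mM K₂HPO₄ pH 7.4 with 0.4 µM antimycin A and 2 mM KCN. Inhibitor at varying concentrations preincubated 4 min, then 100 µM decyl ubiquinone and 50 µM NADH added. NADH oxidation followed at 340 nm, 37 °C, 120 s; IC50 is concentration giving 50% inhibition.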

| Compound | IC50 |
| --- | --- |
| [2H]C([2H])(Oc1cnn(C(C)(C)C)c(=O)c1Cl)c1ccc(COC([2H])([2H])C([2H])([2H])F)cc1 | 28 nM |
| CC(C)(C)n1ncc(OCc2ccc(OCCCF)cc2)c(Cl)c1=O | 47 nM |
| CCC(CF)Oc1ccc(COc2cnn(C(C)(C)C)c(=O)c2Cl)cc1 (stereo not given) | 16 nM |

Test system: Heart
Test: Biodistribution in Sprague-Dawley rat heart at 15 uCi, iv after 120 mins
Type: ADME, organism-based
Conditions: in vivo, 2 h
Procedure, shortened: as §1

| Drug uptake | Compound |
| --- | --- |
| 1.6 % ID/g | [2H]C([2H])(Oc1cnn(C(C)(C)C)c(=O)c1Cl)c1ccc(COC([2H])([2H])C([2H])([2H])F)cc1 |
| 0.86 % ID/g | CC(C)(C)n1ncc(OCc2ccc(OCCCF)cc2)c(Cl)c1=O |
| 1.24 % ID/g | CCC(CF)Oc1ccc(COc2cnn(C(C)(C)C)c(=O)c2Cl)cc1 (stereo not given) |

Test system: Liver
Test: Biodistribution in Sprague-Dawley rat liver at 15 uCi, iv after 30 mins
Type: ADME, organism-based
Conditions: in vivo, 0.5 h
Procedure, shortened: as §1

| Drug uptake | Compound |
| --- | --- |
| 0.64 % ID/g | [2H]C([2H])(Oc1cnn(C(C)(C)C)c(=O)c1Cl)c1ccc(COC([2H])([2H])C([2H])([2H])F)cc1 |
| 1.7 % ID/g | CC(C)(C)n1ncc(OCc2ccc(OCCCF)cc2)c(Cl)c1=O |
| 0.98 % ID/g | CCC(CF)Oc1ccc(COc2cnn(C(C)(C)C)c(=O)c2Cl)cc1 (stereo not given) |
